Experimental data collected from several papers.
Protocols differ between the studies behind these lines.
Target: Serine/threonine-protein kinase TAO3 (TAOK3, Homo sapiens, UniProt Q9H2K8)
Sequence (Q9H2K8 1-898, as in one of the studies): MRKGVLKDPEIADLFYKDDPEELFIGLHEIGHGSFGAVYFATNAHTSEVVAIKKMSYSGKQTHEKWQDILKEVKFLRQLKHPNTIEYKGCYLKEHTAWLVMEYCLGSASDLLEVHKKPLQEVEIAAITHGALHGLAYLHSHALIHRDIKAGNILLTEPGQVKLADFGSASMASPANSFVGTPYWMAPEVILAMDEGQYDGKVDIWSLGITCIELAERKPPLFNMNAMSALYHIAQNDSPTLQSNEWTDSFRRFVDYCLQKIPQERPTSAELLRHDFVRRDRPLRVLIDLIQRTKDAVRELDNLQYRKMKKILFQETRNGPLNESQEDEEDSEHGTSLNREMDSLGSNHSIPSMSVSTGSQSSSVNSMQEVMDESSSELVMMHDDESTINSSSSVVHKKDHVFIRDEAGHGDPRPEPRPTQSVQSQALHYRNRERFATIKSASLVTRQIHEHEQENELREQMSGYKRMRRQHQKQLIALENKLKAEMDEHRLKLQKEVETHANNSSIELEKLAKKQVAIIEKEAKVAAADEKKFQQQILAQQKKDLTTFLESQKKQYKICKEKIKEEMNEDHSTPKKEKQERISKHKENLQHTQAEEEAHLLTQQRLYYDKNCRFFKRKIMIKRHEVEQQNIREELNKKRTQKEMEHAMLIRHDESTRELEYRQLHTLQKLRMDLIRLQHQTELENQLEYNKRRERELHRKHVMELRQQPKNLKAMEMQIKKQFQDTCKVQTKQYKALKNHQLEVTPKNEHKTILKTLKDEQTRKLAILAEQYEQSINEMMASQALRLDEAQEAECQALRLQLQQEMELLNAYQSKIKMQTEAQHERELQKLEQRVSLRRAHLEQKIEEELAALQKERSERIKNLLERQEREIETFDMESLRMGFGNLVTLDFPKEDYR

For `COc1cc(-c2cc(-c3ccc(N4CCNCC4)cc3)cnc2C)cc(OC)c1OC`, the inhibition was 3% (enzyme activity, inhibitor; 0.1 µM).
`Cc1sc(C(=O)NC2COC2)cc1-n1cc(NC(=O)Nc2c(F)cccc2Cl)cn1` has a remaining activity of 98% (enzyme activity, inhibitor; 10 µM).
With `Cc1cc(NC(=O)c2cccc3cc(-c4cccc5[nH]nc(N)c45)ccc23)ccc1F` the activity vs control was 96% (enzyme activity, inhibitor; 0.1 µM).
The remaining signal of `Nc1ncnc2occ(-c3ccc(NC(=O)Nc4cc(C(F)(F)F)ccc4F)cc3)c12` is reported as 0.05% (cell-free assay, inhibitor; 20 µM).
The remaining signal of `CS(=O)(=O)CCNCc1ccc(-c2ccc3ncnc(Nc4ccc(OCc5cccc(F)c5)c(Cl)c4)c3c2)o1` is reported as 101% (cell-free assay; 0.5 µM).
For `COCCOc1nc(-c2ccc(Cl)nc2)nc2c1CN(C(=O)c1ncn3ccccc13)CC2`, the remaining binding was 100% (cell-free assay, competition with immobilised ligand; 0.1 µM).
`N#CCCc1ccc2c(c1)-c1[nH]c3ccc([N+](=O)[O-])cc3c1CC(=O)N2` has a remaining signal of 66% (cell-free assay; 0.5 µM).
With `O=C(O)[C@@H]1[C@@H](Cn2nnc3ccccc3c2=O)CC[C@H]1C(=O)c1ccc(OCCC2CCOCC2)cc1` the remaining binding was 100% (cell-free assay, competition with immobilised ligand; 1 µM).
The remaining signal of `CCN(CC)CCNC(=O)c1c(C)[nH]c(/C=C2\C(=O)Nc3ccc(F)cc32)c1C` is reported as 82.9% (cell-free assay; 0.5 µM).
For `CN1CC(Oc2cnc(C#N)cc2-c2ccn3nc(NC(=O)C4CC4)cc3c2)C1`, the inhibition was -4% (enzyme activity, inhibitor; 1 µM).
For `CNC(=O)c1cc(Oc2ccc(NC(=O)Nc3ccc(Cl)c(C(F)(F)F)c3)cc2)ccn1`, the inhibition was 77% (enzyme activity, inhibitor; 0.3 µM).
The remaining signal of `COc1cc(Nc2c(C#N)cnc3cc(OCCCN4CCN(C)CC4)c(OC)cc23)c(Cl)cc1Cl` is reported as 71.3% (cell-free assay; 0.5 µM).
With `CC(C)(O)[C@H]1CC[C@H](Nc2ccc3ncc(-c4cccc(C(F)(F)F)c4)n3n2)CC1` the remaining activity was 75.1% (enzyme activity, inhibitor; 1 µM).
For `O=[N+]([O-])c1cccc2[nH]c(CNc3nc(N4CCOCC4)nc4c3ncn4-c3ccsc3)nc12`, the binding vs control was 85% (binding, competition with immobilised ligand; 10 µM).
`CC(=O)N1CCC(c2ccc(C(=O)NC3=NCCN3)cc2C(F)(F)F)CC1` gave a remaining binding of 87% (cell-free assay, competition with immobilised ligand; 1 µM).
The remaining activity of `CC(C)(C)c1nc2c(s1)c1nc(N)ncc1c1ccc(NS(=O)(=O)c3c(F)cccc3F)c(F)c12` is reported as 87% (enzyme activity, inhibitor, radiometric; 1 µM).
For `CCCCN(CCCC)C(=O)CN1C[C@H](c2cc(OC)c3c(c2)OCO3)[C@@H](C(=O)O)[C@@H]1CC(C)(C)CCC`, the remaining binding was 63.2% (cell-free assay, competition with immobilised ligand; 1 µM).
For `O=C1NC(=O)c2cc(Nc3ccc(F)cc3)c(Nc3ccc(F)cc3)cc21`, the remaining signal was 89.9% (cell-free assay; 0.5 µM).
For `Cc1nccc(COC(=O)N2C[C@@H]3[C@@H](CNC(=O)c4ccc5[nH]nnc5c4)[C@@H]3C2)n1`, the remaining binding was 83% (cell-free assay, competition with immobilised ligand; 1 µM).
With `CCN(CC)c1ccc(C2=NNC(=O)CC2C)cc1[N+](=O)[O-]` (stereo not shown) the remaining activity was 95% (enzyme activity, inhibitor; 10 µM).
For `COc1ccc2c(c1)O[C@@H](c1ccc(OC)c(OC)c1)C[C@H]2NC(=O)C1(c2ccc3c(c2)OC(F)(F)O3)CC1`, the remaining binding was 91% (cell-free assay, competition with immobilised ligand; 1 µM).
`Cc1ccc(Nc2nccc(N(C)c3ccc4c(C)n(C)nc4c3)n2)cc1S(N)(=O)=O` gave an inhibition of 60% (enzyme activity, inhibitor; 0.3 µM).
